CSC inhib: cancer stem cell inhibition; cancer stem cell-like cells viability, luminescence; AID 2717; inhibition, % at 7.5 µM; 300,000 compounds, 1.1% hits; in the data active = inhibition above about 75%; inconclusive = no clear call, values can overlap the other calls; tested in HMLE shEcad cells
SKKanGAS inh: inhibitors of SKKanGAS S. pyogenes growth in kanamycin (SK-promoter or general growth effect). 300,000 compounds, 1.3% hits. AID 1662. BacTiter-Glo, 6 h. inhibition, % at 7.5 µM;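 active = mean replicate score, as percent of positive control median, at least 50; inconclusive = mean below 50 but one replicate at or above 50; inactive = mean and every replicate below 50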;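 note: strain carries kanamycin resistance gene driven by streptokinase promoter and grows in 40 µg/ml kanamycin; loss of luminescence reflects streptokinase promoter inhibition or plain growth inhibition; 0% = median of DMSO wells and 100% = positive control at its reference dose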
FN deposition inh: fibronectin deposition inhibition; AH1F fibroblasts, Alexa488-fibronectin deposition fluorescence, overnight; inhibition, % at 12.6 µM; 350,000 compounds, 0.086% hits; AID 743247;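 active = mean inhibition across replicates of 30% or more, regardless of how many single replicates reach that level; inconclusive = mean under 30% yet at least half of replicates reach 30%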;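 note: positive control wells lacked labelled fibronectin entirely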
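Material: AH1F fibroblast monolayer depositing Alexa488-labelled fibronectin into matrix | Input: 10000 AH1F cells/well | Medium: DMEM plus 2% serum, read in PBS | Reagent: Alexa488-fibronectin, 24 nM final in well | Compound dosing: One dose per compound, pinned | Schedule: 1 h adhesion, overnight exposure | Measured by: Fluorescence at 485 nm excitation, 525 nm emission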
PfHsp90 yeast 2: growth inhibition of yeast expressing Plasmodium Hsp90; 310,000 compounds, 0.32% hits; AID 504621; S. cerevisiae expressing PfHsp90, BacTiter-Glo ATP, 48 h; yeast lacking PDR1 and PDR3 efflux regulators; inhibition, % at 9.4 µM;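 active = every replicate shows inhibition above about 80%, whatever the replicate mean, limit read from the data; inconclusive = mean inhibition reaches the set limit but some replicate falls short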;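 note: 0% = DMSO neutral controls and 100% = 20 µM radicicol positive controls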
Rtt109 HAT inh: C. albicans Rtt109 histone acetyltransferase inhibition. Q5AAJ8. purified Rtt109/Vps75, ThioGlo CoA-SH fluorescence, 4 h. inhibition, % at 34.9 µM. 330,000 compounds, 0.16% hits. AID 540336;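 active = inhibition of at least 50% in every replicate; inconclusive = best replicate reaches 50% inhibition but some replicates fall short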
Target sequence (Q5AAJ8 whole entry, looked up): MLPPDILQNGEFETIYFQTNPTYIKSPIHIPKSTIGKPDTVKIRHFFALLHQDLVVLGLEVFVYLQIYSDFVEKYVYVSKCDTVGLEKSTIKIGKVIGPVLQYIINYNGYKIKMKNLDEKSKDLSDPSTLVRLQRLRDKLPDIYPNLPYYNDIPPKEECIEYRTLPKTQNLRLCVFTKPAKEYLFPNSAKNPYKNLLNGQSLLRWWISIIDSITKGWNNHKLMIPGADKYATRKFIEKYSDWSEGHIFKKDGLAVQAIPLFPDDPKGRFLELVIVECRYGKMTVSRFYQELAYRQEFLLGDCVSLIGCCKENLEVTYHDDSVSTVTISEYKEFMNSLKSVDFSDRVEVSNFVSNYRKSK
PglD inh: inhibitors of Campylobacter jejuni PglD acetyltransferase; purified PglD enzyme, DTNB colorimetric CoA detection; inhibition, % at 12.5 µM; 360,000 compounds, 0.098% hits; in the data active = inhibition above about 16%, passing the limit was not always enough; inconclusive = no clear call, values can overlap the other calls
PglD confirm: blocks Campylobacter jejuni PglD acetyltransferase activity. shares compounds with PglD inh. Purified C. jejuni PglD, DTNB absorbance 412 nm. inhibition, % at 20 µM. 320 tested, under 10 active;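 active = mean inhibition across replicates of at least 20% with every single replicate also at 20% or more; inconclusive = mean inhibition at least 20% but some replicate falls below 20%; inactive = mean inhibition under 20% and not all replicates reach it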;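 note: initial rate of CoA release by acetyl transfer from AcCoA to the UDP-4-amino sugar; 0% = median of neutral control wells and 100% = median of positive control wells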
The depositor's hits bear a star. The list is not random: actives were taken first. Their share in the collection is about 1.7%.

Screening COc1ccc(NC(=O)N(C)C[C@H]2OCc3ccccc3-c3c(n(C)c4ccccc34)C(=O)N([C@@H](C)CO)C[C@H]2C)cc1 returned FN deposition inh 10 and PglD inh 3.
For CC1CCCN(Cc2c(O)ccc3c4c(c(=O)oc23)CCCC4)C1 (stereo not drawn) the results were CSC inhib 4, SKKanGAS inh -8, FN deposition inh 31*, PfHsp90 yeast 2 -38, Rtt109 HAT inh inactive and PglD inh 0.
For CCOc1ccc(NC(=O)c2ccc(NC(=O)c3cn4c5c(c(N6CCN(C)CC6)c(F)cc5c3=O)OCC4C)cc2)cc1 (stereo not drawn) the results were CSC inhib 54, SKKanGAS inh 7, FN deposition inh 10, PfHsp90 yeast 2 4 and Rtt109 HAT inh -3.
For O=C(COC(=O)CCc1nc2ccccc2n1-c1ccccc1)Nc1cccc(Cl)c1 the results were CSC inhib -18, SKKanGAS inh 3, Rtt109 HAT inh 5, PglD inh 29* and PglD confirm -2.
`Cc1cccc(N(Cc2cc3ccccc3[nH]c2=O)C(=O)c2ccco2)c1C` gave CSC inhib -14, SKKanGAS inh 2, PfHsp90 yeast 2 -22, Rtt109 HAT inh 4, PglD inh 32* and PglD confirm 3.
Screening O=S1(=O)CCO[C@H]2Cc3ccccc3[C@H]2N1Cc1ccc(F)cc1 returned CSC inhib 0, SKKanGAS inh 1, FN deposition inh -2, PfHsp90 yeast 2 27, Rtt109 HAT inh 2, PglD inh 27* and PglD confirm -6.
For CCCc1ccc(C2C3=C(CC(C)(C)CC3=O)NC3=C2C(=O)c2ccccc23)cc1 (stereo not drawn) the results were CSC inhib 89*, SKKanGAS inh 26, PfHsp90 yeast 2 20, Rtt109 HAT inh 6 and PglD inh 9.
`CCCOc1ccc(-c2nc(OC)c3ccccc3n2)cc1` gave CSC inhib 26, SKKanGAS inh 56*, Rtt109 HAT inh 1 and PglD inh -3.
`Cc1noc(C)c1NC(=O)N(C)C[C@H]1OCCCC[C@@H](C)Oc2ccc(NS(=O)(=O)c3ccc(F)cc3)cc2C(=O)N([C@H](C)CO)C[C@H]1C` gave FN deposition inh -17 and PglD inh 1.
For C[C@H]1CN([C@@H](C)CO)C(=O)c2cc(C#Cc3ccncc3)cnc2O[C@@H]1CN(C)CC1CCCC1 the results were FN deposition inh -17 and PglD inh -1.
COc1ccccc1-c1nnc(SCc2ccccn2)n1C was read as CSC inhib 2, SKKanGAS inh -7, FN deposition inh -5, Rtt109 HAT inh -1, PglD inh 62* and PglD confirm -3.
CCN1C(=O)CC(N2CCN(c3ccc(Cl)cc3)CC2)C1=O (stereo not drawn) was read as CSC inhib -10, SKKanGAS inh -10, PfHsp90 yeast 2 -1, Rtt109 HAT inh -4, PglD inh 35* and PglD confirm 2.
Cc1c(C(=O)NC(C)C)sc2ncn(CC(=O)N3CCC(C)CC3)c(=O)c12 was read as CSC inhib -4, SKKanGAS inh -1, Rtt109 HAT inh -5, PglD inh 24* and PglD confirm 0.
`Clc1ccc(-c2noc(CN3CCCC3)n2)cc1` gave CSC inhib -12, SKKanGAS inh 2, PfHsp90 yeast 2 0, Rtt109 HAT inh 10, PglD inh 31* and PglD confirm -4.
CC(C)c1ccc(NC(=O)CSc2nnc(CN3CCOCC3)n2C)cc1 was read as CSC inhib 3, SKKanGAS inh 4, FN deposition inh 0, PfHsp90 yeast 2 -14, Rtt109 HAT inh 6, PglD inh 99* and PglD confirm -3.
O=C(CCc1ccccc1)NC(=S)Nc1cccc(C(=O)O)c1 was read as CSC inhib 1, SKKanGAS inh 21, FN deposition inh -4, PfHsp90 yeast 2 -17, Rtt109 HAT inh -9 and PglD inh -2.
`COc1ccc([N+](=O)[O-])cc1NC(=O)CCN1CCOCC1` gave CSC inhib 6, SKKanGAS inh -8, FN deposition inh 8, PfHsp90 yeast 2 -1, Rtt109 HAT inh -4, PglD inh 21* and PglD confirm -4.
Screening CC(C)c1nc(N2CCN(C(=O)c3ccco3)CC2)c(C#N)c2c1COC(C)(C)C2 returned CSC inhib -6, SKKanGAS inh 6, FN deposition inh -6, PfHsp90 yeast 2 -39, Rtt109 HAT inh 5 and PglD inh 0.
Screening COc1ccc(COCC23N=C4SCc5ccccc5C(=O)N4[C@H](c4ccccc4O2)[C@H]3CO[Si](C)(C)C(C)(C)C)cc1 returned PglD inh 3.
Cc1ccc(S(=O)(=O)Nc2ccc3c(c2)C(=O)N([C@@H](C)CO)C[C@H](C)[C@H](CN(C)Cc2ccncc2)OCCCC[C@@H](C)O3)cc1 was read as FN deposition inh 8 and PglD inh 3.
`COc1ccc(CONS(=O)(=O)c2ccc(NC(C)=O)cc2)cc1Cl` gave SKKanGAS inh -3, Rtt109 HAT inh -2, PglD inh 22* and PglD confirm 3.
O=C(C[C@H]1CC[C@@H](NC(=O)c2ccc3c(c2)OCO3)[C@@H](CO)O1)NC1Cc2ccccc2C1 was read as FN deposition inh 0 and PglD inh 0.
CCCCCCCCCCCCCCCC[N+](C)(C)CC was read as CSC inhib 101*, SKKanGAS inh 101*, FN deposition inh 16, PfHsp90 yeast 2 108*, Rtt109 HAT inh 74* and PglD inh 2.
`Cc1ccc(O)c(/C=N/NC(=O)c2[nH]ncc2Br)c1` gave CSC inhib 17, SKKanGAS inh 3, FN deposition inh -5, PfHsp90 yeast 2 1, Rtt109 HAT inh 46 and PglD inh 1.
NS(=O)(=O)c1ccc(CCNC(=O)CCCNC(=O)c2ccc(Cl)cc2)cc1 was read as CSC inhib -14, SKKanGAS inh -3, FN deposition inh 5, PfHsp90 yeast 2 12, Rtt109 HAT inh -4 and PglD inh 0.
Screening C[C@H](NC(=O)c1nc[nH]c1C(=O)N[C@@H](Cc1ccccc1)C(=O)OC(C)(C)C)c1ccccc1 returned CSC inhib 48, SKKanGAS inh 54*, FN deposition inh -9, PfHsp90 yeast 2 4, Rtt109 HAT inh 8 and PglD inh 3.
Screening CC1=NN(c2nc(-c3ccc(C#N)cc3)cs2)C(=O)C1 returned CSC inhib 1, SKKanGAS inh -14 and FN deposition inh -3.
For COc1ccc(-c2ccc([C@H]3[C@H](CO)N4CCCCN(C(=O)NC(C)C)C[C@@H]34)cc2)cc1 the results were PglD inh 0.
`CC(C)OCCCn1c(=NC(=O)c2cccs2)c(C#N)cc2c(=O)n3ccccc3nc21` gave CSC inhib -3, SKKanGAS inh 4, FN deposition inh 11, PglD inh 68* and PglD confirm -8.
